NF-kB expr up – NF-kB expression increase, human neuronal cells | 190,000 compounds, 1.6% hits | AID 1239 | NF-kB reporter expression; hits give high values | fold change at 12.5 µM; in the data active = fold change above about 3.3
STAT1 act – STAT1 signaling activation | activation (% of control), % at 5.5 µM | NIH 3T3 STAT1-luciferase reporter, IFN-gamma, luminescence; 100% = IFN-gamma alone, no compound | 200,000 compounds, 2.6% hits;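 active = activation above the screen-wide mean activation plus 3 SD, cut at about 130% in these data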
STAT1 inh – inhibitors of IFN-gamma induced STAT1 signaling; NIH 3T3 STAT1-luciferase reporter, luminescence; inhibition, % at 5.5 µM; 200,000 compounds, 0.35% hits; AID 920;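 active = inhibition above a set limit, the mean inhibition across all tested compounds plus 3 SD, cut at about 34% in these data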
STAT3 inh – reduces IL-6 driven STAT3 reporter signal | U3A cells, IL-6 STAT3-luciferase reporter, luminescence; host cell line lacks STAT1 | 190,000 compounds, 0.89% hits | inhibition, % at 5.5 µM | AID 862;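 active = inhibition above the mean inhibition across all screened compounds plus 3 SD, cut at about 44% in these data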
APP 5'UTR act – activates APP 5'UTR luciferase reporter; SH-SY5Y APP 5'UTR luciferase reporter, luminescence; zero percent = DMSO vehicle wells; activation, % at 2 µM; 190,000 compounds, 1% hits;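 active = activation above a set limit, based on mean plus 3 SD of controls, cut at about 140% in these data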
STAT3 act – activators of IL-6 induced STAT3 signaling. U3A cells, IL-6 STAT3-luciferase reporter, luminescence; 100% = signal with IL-6 EC80 alone. activation (% of control), % at 5.6 µM. 190,000 compounds, 0.91% hits. AID 871;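 active = activation above the screen-wide mean of compound activation plus 3 SD, cut at about 130% in these data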
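Test system: human U3A cells carrying STAT3-luciferase construct; control set: IL-6-only wells as 100% reference; timing: compound pre-incubation 1 h before IL-6, then 6 h stimulation at 37 °C; also added: IL-6 stimulus at 33 ng/mL final; evaluation: % activation versus median of IL-6-stimulated wells; detection: reporter luminescence signal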
Hits are given with their value; 0 = inactive; - = no result shown. In the library only some 4.9% were active in any assay of this set; here they are far more common.

SMILES	NF-kB expr up	STAT1 act	STAT1 inh	STAT3 inh	APP 5'UTR act	STAT3 act
CC(C)Cc1ccc(/C=C/C(=O)N2CCOCC2)cc1	3.8	146	0	0	0	0
O=c1c2cc(-c3ccccc3)sc2ncn1-n1cccc1	0	129	0	0	0	0
O=C(Oc1ccccc1/C=C\C(=O)c1cc2ccccc2o1)c1cccc(F)c1	4	0	0	0	0	0
Cc1cc(C(=O)CSc2nc3ccccc3o2)c(C)n1C1CC1	0	136	0	0	0	0
Cc1cc(C(=O)O)c(C)n1-c1ccccc1	0	0	0	0	0	0
Cc1cccc(CSc2ccc(-c3ccco3)nn2)c1	0	133	0	0	0	0
CC(=O)Nc1cccc(-c2cn3ccc(C)cc3n2)c1	4.2	129	0	0	0	0
COc1cc(/C=N/NC(=O)c2ccc(CSc3nncn3C)cc2)cc(OC)c1O	0	0	0	0	0	0
COc1ccc2nc3sc(C(=O)NCCN4CCc5ccccc5C4)cc3cc2c1	0	128.9	0	0	0	0
O=C(NCCc1ccccc1)NC1CCCCC1	3.4	0	0	0	0	0
Cc1ccc(-n2nc3c(n2)/C(=N/O)CC/C3=N\O)cc1	4.7	130	0	0	0	0
Cc1ccc2oc(-c3cccc(NC(=O)/C=C/c4cccc([N+](=O)[O-])c4)c3C)nc2c1	0	136.1	0	0	0	0
CC(=O)Oc1ccc(Oc2ccc(-c3noc(C)n3)cc2)cc1	5.7	0	0	0	0	0
Cc1ccc(-n2cc(C(=O)O)c(=O)cc2C)c(C)c1	0	0	0	0	0	0
O=C(O)CCCN=CC1=C(O)CNC1=O	0	0	0	0	0	0
Fc1ccccc1OCC1CCCN(Cc2nc(CC3CC3)no2)C1 (configuration not stated)	0	0	0	0	0	0
C=CCNc1ncnc2c1cnn2-c1ccc(C)cc1C	0	0	0	0	0	0
Cc1cc(C)nc(Oc2ccc(Br)cc2Br)n1	0	142	0	0	0	0
COCCN=C1NN=C(c2cc(C)n(CC3CCCO3)c2C)CS1 (configuration not stated)	0	0	0	0	0	0
Cc1oc(/C=N/NC(=O)CN(c2ccccc2Br)S(C)(=O)=O)cc1Br	0	0	0	0	0	0
N#C/C(=C\c1ccc(N2CCOCC2)c([N+](=O)[O-])c1)c1nc2ccccc2[nH]1	0	0	0	0	0	0
COc1ccc(CC/C(C)=N\NC(N)=O)cc1	0	0	0	0	0	0
CN(C)c1ccc(/C=C(/C#N)C(=O)NCc2ccccc2)o1	0	129	0	0	0	0
CN(C)c1ccc(C(=O)N2CC(=O)N(CCc3ccccc3)C(=O)C2)cc1	0	0	0	0	0	0
C/C(=N/NC(=O)CN1CCN(S(=O)(=O)c2ccc(Br)cc2)CC1)c1ccco1	0	0	0	0	0	0
SMILES	NF-kB expr up	STAT1 act	STAT1 inh	STAT3 inh	APP 5'UTR act	STAT3 act
CCC(=O)Nc1ccc(S(=O)(=O)N2CCN(c3ccc(F)cc3)CC2)cc1	0	0	0	0	0	0
O=c1cc(-c2cccs2)oc2ccc(Cl)cc12	0	147	0	0	0	0
CC(C)(C)n1cnc2cc(NC(=O)c3cccs3)ccc21	4.04	141.7	0	0	0	0
O=C(O)C(=O)/C(=C\c1cccc(Cl)c1)c1ccc2ccccc2n1	0	137	0	0	0	0
O=C1c2ccccc2N2C(=O)c3ccccc3[C@H]2N1c1ccccc1	0	0	0	0	0	0
N#C/C(=C1/CCCCCN1)c1nc2ccccc2[nH]1	0	130	0	0	0	0
O=c1c2ccccc2cnn1-c1ccc2ccccc2c1	3.4	131	0	0	168	0
CCCCc1noc(-c2c(-c3ccccc3Cl)noc2C)n1	0	0	0	0	0	0
O=C1c2ccccc2C(=O)C1c1ccc(O)cc1	3.8	0	0	0	0	0
Cc1noc(NS(=O)(=O)c2ccc(N/C=C/C(=O)c3cccnc3)cc2)c1C	0	0	0	0	0	0
O=C(Nn1c(SCc2cccc([N+](=O)[O-])c2)nc2ccccc2c1=O)c1ccccc1	0	149.5	0	0	0	0
Cc1ccsc1C(=O)OCC(=O)Nc1sccc1C(N)=O	0	132	0	0	0	0
CCOc1ccc(-c2nnc(NC3=NCCCCC3)o2)cc1	4.1	0	0	0	0	0
CC1C2=C(CCCC2=O)N(c2cccc3ccccc23)C2=C1C(=O)CCC2	-	0	0	0	0	0
O=C(N/N=C/c1cccc(Oc2ccccc2)c1)c1cc[n+]([O-])cc1	0	0	0	0	0	0
COc1c(C)cccc1C(=O)Nc1ccc(CN2CCOCC2)cc1	0	130	0	0	0	0
COc1ccc(C(=O)Nc2cccc(OC)c2)cc1	5.8	0	0	0	0	0
CN(C)c1cccc(C(=O)N/N=C/c2ccccc2F)c1	5	0	69	89	139	0
CS(=O)(=O)N(CC(=O)Nc1ccccc1C(=O)NCc1ccco1)c1ccccc1F	0	0	0	0	0	0
CN1CCN(c2ccc(NC(=O)c3ccccc3Br)cc2)CC1	0	0	0	0	0	0
Cc1ccc(C(=O)Oc2oc(-c3ccccc3)nc2C=Nc2ccc(N(C)C)cc2)cc1	0	149.0	0	0	145.9	0
CC(=O)Nc1cc(C(=O)N2CCCC2)ccc1S(=O)(=O)c1ccc(Cl)cc1	0	0	0	0	0	0
CCOC(=O)c1cn2c(C)cccc2n1	0	0	0	0	0	0
COCCNC(=O)c1cc(C(=O)CC(C)C)c[nH]1	0	0	0	0	0	0
Cc1ccc(S(=O)(=O)N2CCC(NC(=O)c3cccc(C)c3)CC2)cc1	0	0	0	0	0	0
SMILES	NF-kB expr up	STAT1 act	STAT1 inh	STAT3 inh	APP 5'UTR act	STAT3 act
CCOC(=O)c1[nH]c2ccccc2c1NC(=O)c1ccco1	0	0	0	0	0	0
CC(=O)c1cnc2cc(-c3ccc(Cl)cc3)nn2c1C	3.6	138	0	0	0	0
COc1ccc(-c2c(C)sc(NC(=O)c3ccnn3C)c2C#N)cc1	0	0	0	0	0	0
Nc1ncc(Br)cc1N=Cc1ccccc1	4.66	149.2	0	0	0	0
Cc1nnsc1NC(=O)OCc1ccc(C(C)(C)C)cc1	0	0	0	65	0	0
CCCCCOC(=O)Nc1nnc(CCC)s1	0	0	0	0	0	0
O=C(/C=C/c1ccc2c(c1)OCO2)Nc1nc2ccccc2s1	0	146.2	0	0	156.3	0
COc1cccc(CC2(CO)CCCN(Cc3ccc(C)s3)C2)c1 (configuration not stated)	0	0	0	0	0	0

Bioassay records: PubChem, several laboratories
